{"source": "ChEMBL document CHEMBL2203008", "about": "“Photoaffinity labeling of Ras converting enzyme using peptide substrates that incorporate benzoylphenylalanine (Bpa) residues: improved labeling and structural implications” (Bioorg Med Chem, 2011)", "key": {"Saccharomyces cerevisiae [1]": {"tested_on": "Saccharomyces cerevisiae", "test": "Activity of Rce1p in yeast membrane assessed as release of -K(Dnp)IM tripeptide measured per mg protein by fluorescence-based proteolytic assay", "assay_type": "cell membranes", "procedure,_shortened": "(§1)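 Enzyme was carbonate-washed membranes from S. cerevisiae overexpressing HA-tagged yeast Rce1p as the sole CAAX protease. Membranes were preincubated 10 min at 30 °C, then added to the Abz/Dnp fluorogenic farnesyl peptide: 10 concentrations, 0–45 or 0–50 μM final, 0.25 mg/mL membrane protein, Hepes/MgCl2 pH 7.5. Fluorescence (340/420 nm) was read every 30–60 s for 1 h at 30 °C. RFU were converted to product using a trypsin standard curve to give KM and Vmax. Runs were done in two or five replicates.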"}, "Saccharomyces cerevisiae [2]": {"tested_on": "Saccharomyces cerevisiae", "test": "Ratio of Vmax to Km for Rce1p in yeast membrane assessed as release of -K(Dnp)IM tripeptide measured per mg protein by fluorescence-based proteolytic assay", "assay_type": "cell membranes", "procedure,_shortened": "as §1"}, "Saccharomyces cerevisiae [3]": {"tested_on": "Saccharomyces cerevisiae", "test": "Competitive binding affinity to Rce1p active site in yeast membrane at 15 uM measured 30 mins post irradiation by Western blot analysis in presence of 50 uM Abz-KSKTKC(Fr)K(Dnp)IM", "assay_type": "cell membranes", "procedure,_shortened": "(§2)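 RCE1-HA membranes (0.25 μg/μL) were irradiated at 2537 Å with 15 μM probe for 30 min at 4 °C. The non-photoreactive farnesylated substrate was present at 50 or 100 μM, in Hepes/MgCl2 pH 7.5. Samples were taken through streptavidin pull-down, SDS-PAGE, anti-HA Western blot with ECL, and densitometry across four replicate experiments.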"}, "Saccharomyces cerevisiae [4]": {"tested_on": "Saccharomyces cerevisiae", "test": "Binding affinity to rce1/ste24-deficient yeast cell membrane at 15 uM measured 30 mins post irradiation by Western blot analysis", "procedure,_shortened": "(§3)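 Probe at 15 μM was irradiated at 2537 Å for 30 min at 4 °C in Hepes/MgCl2 pH 7.5, or left unirradiated. Membranes (0.25 μg/μL) came from RCE1-HA or Rce1p-lacking (rce1Δ ste24Δ) yeast strains. This was followed by streptavidin pull-down, SDS-PAGE and anti-HA Western blot with ECL detection.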"}, "Saccharomyces cerevisiae [5]": {"tested_on": "Saccharomyces cerevisiae", "test": "Binding affinity to Rce1p in yeast membrane at 15 uM measured 30 mins post irradiation by time-course experiment", "assay_type": "cell membranes", "procedure,_shortened": "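Time course: RCE1-HA membranes (0.25 μg/μL) were irradiated at 2537 Å and 4 °C with 15 μM probe for 10–60 min, in 100 mM Hepes, 5 mM MgCl2, pH 7.5. Labelled protein was taken through streptavidin pull-down, SDS-PAGE and anti-HA Western blotting.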"}, "Saccharomyces cerevisiae [6]": {"tested_on": "Saccharomyces cerevisiae", "test": "Competitive binding affinity to Rce1p active site in yeast membrane at 15 uM measured 30 mins post irradiation by Western blot analysis in presence of 100 uM Abz-KSKTKC(Fr)K(Dnp)IM", "assay_type": "cell membranes", "procedure,_shortened": "as §2"}, "Saccharomyces cerevisiae [7]": {"tested_on": "Saccharomyces cerevisiae", "test": "Binding affinity to Rce1p in yeast membrane at 15 uM measured 30 mins post irradiation by Western blot analysis", "assay_type": "cell membranes", "procedure,_shortened": "as §3"}, "Saccharomyces cerevisiae [8]": {"tested_on": "Saccharomyces cerevisiae", "test": "Binding affinity to Rce1p in yeast membrane at 15 uM after 30 mins by Western blot analysis", "assay_type": "cell membranes", "procedure,_shortened": "as §3"}, "Saccharomyces cerevisiae [9]": {"tested_on": "Saccharomyces cerevisiae", "test": "Binding affinity to Rce1p in yeast membrane at 15 uM measured 20 mins post irradiation by pull-down-Western blot analysis", "assay_type": "cell membranes", "procedure,_shortened": "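Biotinylated probes at 15 μM were mixed with membranes (0.25 μg/μL) from the RCE1-HA rce1Δ ste24Δ yeast strain in 100 mM Hepes, 5 mM MgCl2, pH 7.5. Samples were irradiated at 2537 Å for 20 min at 4 °C. Protein was precipitated and pulled down on streptavidin for 4 h at 4 °C, then separated by 12% SDS-PAGE. Detection was by anti-HA Western blot with ECL, followed by densitometry.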"}, "Saccharomyces cerevisiae [10]": {"tested_on": "Saccharomyces cerevisiae", "test": "Binding affinity to rce1/ste24-deficient yeast cell membrane at 15 uM after 30 mins by Western blot analysis", "procedure,_shortened": "as §3"}, "Saccharomyces cerevisiae [11]": {"tested_on": "Saccharomyces cerevisiae", "test": "Activity of Rce1p in yeast membrane assessed as formation of Biotin-PEG3-KSK-Bpa-KC(Fr) at 20 uM after 4 hrs by RP-HPLC analysis", "assay_type": "cell membranes", "procedure,_shortened": "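Probe diluted to 20 or 40 μM in 100 mM Hepes, 5 mM MgCl2, pH 7.5. Carbonate-washed yeast membranes containing Rce1p were added to 0.25 mg/mL total protein and incubated at 35 °C for about 4 h. Material was cleaned up on C18 reversed-phase cartridges and analysed by C18 RP-HPLC with diode-array detection at 220 and 349 nm. Product identity was checked by ESI-MS/MS.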"}}, "note": "Active and inactive are the calls of the source. The rule behind the calls is not given here. Starred links: 1 amine or outer side, 2 acyl side, 3 side chain; linkers in the order of their positions; H or OH if unused. Non-standard residues stand in square brackets, D forms with d. Residues, ends and D or L forms follow the SMILES beside them. *: point of attachment. X5 = O=C1N[C@H]2[C@H](CS[C@H]2CCCCC(=O)OCCOCCOCCN([C@@H](Cc2ccc(C(=O)c3ccccc3)cc2)C(=O)[*:2])[*:1])N1; X1 = NCCCC[C@@H](C(=O)[*:2])N(CCOCCOCCOC(=O)CCCC[C@@H]1SC[C@@H]2NC(=O)N[C@@H]21)[*:1]; Lys(Dde) = CC(NCCCC[C@H](N)C(=O)O)=C1C(=O)CC(C)(C)CC1=O; X4 = O=C1N[C@H]2[C@H](CS[C@H]2CCCCC(=O)OCCOCCOCCOCN*)N1; X2 = C/C(=C\\C*)CC/C=C(\\C)COCc1cccc(C(=O)c2ccccc2)c1; Bpa = N[C@@H](Cc1ccc(C(=O)c2ccccc2)cc1)C(=O)O; Dnp = O=[N+]([O-])c1ccc(*)c([N+](=O)[O-])c1; X3 = C/C(=C\\C*)COCc1cccc(C(=O)c2ccccc2)c1; Farnesyl = CC(C)=CCC/C(C)=C/CC/C(C)=C/C*; Suc = O=C(CCC(=O)[*:2])[*:1]; 2Abz = Nc1ccccc1C(=O)O", "data": [{"smiles": "CC[C@H](C)[C@H](NC(=O)[C@H](CCCCNc1ccc([N+](=O)[O-])cc1[N+](=O)[O-])NC(=O)[C@H](CSC/C=C(\\C)CC/C=C(\\C)CCC=C(C)C)NC(=O)[C@H](CCCCN)NC(=O)[C@@H](NC(=O)[C@H](CCCCN)NC(=O)[C@H](CO)NC(=O)[C@H](CCCCN)NC(=O)c1ccccc1N)[C@@H](C)O)C(=O)N[C@@H](CCSC)C(=O)O", "note": "(H-[2Abz]KSKTKC(Farnesyl)K(Dnp)IM-OH)", "values": [{"measurement": "Km", "setting": "Saccharomyces cerevisiae [1]", "value": 6.4, "unit": "µM"}, {"measurement": "Vmax", "setting": "Saccharomyces cerevisiae [1]", "value": 5.6, "unit": "nmol/min/mg"}, {"measurement": "Vmax/Km", "setting": "Saccharomyces cerevisiae [2]", "value": 8.6, "unit": "×10⁻⁴ L/min"}]}, {"smiles": "CC[C@H](C)[C@H](NC(=O)[C@H](CCCCNc1ccc([N+](=O)[O-])cc1[N+](=O)[O-])NC(=O)[C@H](CSC/C=C(\\C)COCc1cccc(C(=O)c2ccccc2)c1)NC(=O)[C@H](CCCCN)NC(=O)[C@@H](NC(=O)[C@H](CCCCN)NC(=O)[C@H](CO)NC(=O)[C@H](CCCCN)NC(=O)c1ccccc1N)[C@@H](C)O)C(=O)N[C@@H](CCSC)C(=O)O", "note": "(H-[2Abz]KSKTKC(X3)K(Dnp)IM-OH)", "values": [{"measurement": "Km", "setting": "Saccharomyces cerevisiae [1]", "value": 1.9, "unit": "µM"}, {"measurement": "Vmax", "setting": "Saccharomyces cerevisiae [1]", "value": 0.093, "unit": "nmol/min/mg"}, {"measurement": "Vmax/Km", "setting": "Saccharomyces cerevisiae [2]", "value": 4.8, "unit": "×10⁻⁵ L/min"}]}, {"smiles": "CC[C@H](C)[C@H](NC(=O)[C@@H](NC(=O)[C@H](CSC/C=C(\\C)CC/C=C(\\C)CCC=C(C)C)NC(=O)[C@H](CCCCN)NC(=O)[C@H](Cc1ccc(C(=O)c2ccccc2)cc1)NC(=O)[C@H](CCCCN)NC(=O)[C@H](CO)NC(=O)[C@H](CCCCN)NCCOCCOCCOC(=O)CCCC[C@@H]1SC[C@@H]2NC(=O)N[C@@H]21)C(C)C)C(=O)N[C@@H](CCSC)C(=O)O", "note": "(H-[X1]SK[Bpa]KC(Farnesyl)VIM-OH)", "values": [{"measurement": "Activity", "setting": "Saccharomyces cerevisiae [3]", "value": 84, "unit": "%"}, {"measurement": "Activity", "setting": "Saccharomyces cerevisiae [4]", "value": "inactive"}, {"measurement": "Activity", "setting": "Saccharomyces cerevisiae [5]", "value": "Active"}, {"measurement": "Activity", "setting": "Saccharomyces cerevisiae [6]", "value": 7, "unit": "%"}, {"measurement": "Activity", "setting": "Saccharomyces cerevisiae [7]", "value": "Active"}, {"measurement": "Activity", "setting": "Saccharomyces cerevisiae [8]", "value": "inactive"}, {"measurement": "Activity", "setting": "Saccharomyces cerevisiae [9]", "value": "Active"}, {"measurement": "Activity", "setting": "Saccharomyces cerevisiae [10]", "value": "inactive"}, {"measurement": "Activity", "setting": "Saccharomyces cerevisiae [11]", "value": "Active"}]}, {"smiles": "CC[C@H](C)[C@H](NC(=O)[C@@H](NC(=O)[C@H](CSC/C=C(\\C)CC/C=C(\\C)CCC=C(C)C)NC(=O)[C@H](CCCCN)NC(=O)[C@@H](NC(=O)[C@H](Cc1ccc(C(=O)c2ccccc2)cc1)NC(=O)[C@H](CO)NC(=O)[C@H](CCCCN)NCCOCCOCCOC(=O)CCCC[C@@H]1SC[C@@H]2NC(=O)N[C@@H]21)[C@@H](C)O)C(C)C)C(=O)N[C@@H](CCSC)C(=O)O", "note": "(H-[X1]S[Bpa]TKC(Farnesyl)VIM-OH)", "values": [{"measurement": "Activity", "setting": "Saccharomyces cerevisiae [9]", "value": "Active"}]}, {"smiles": "CC[C@H](C)[C@H](NC(=O)[C@@H](NC(=O)[C@H](CSC/C=C(\\C)CC/C=C(\\C)CCC=C(C)C)NC(=O)[C@H](CCCCN)NC(=O)[C@@H](NC(=O)[C@H](CCCCN)NC(=O)[C@H](Cc1ccc(C(=O)c2ccccc2)cc1)NC(=O)[C@H](CCCCN)NCCOCCOCCOC(=O)CCCC[C@@H]1SC[C@@H]2NC(=O)N[C@@H]21)[C@@H](C)O)C(C)C)C(=O)N[C@@H](CCSC)C(=O)O", "note": "(H-[X1][Bpa]KTKC(Farnesyl)VIM-OH)", "values": [{"measurement": "Activity", "setting": "Saccharomyces cerevisiae [9]", "value": "Active"}]}, {"smiles": "CC[C@H](C)[C@H](NC(=O)[C@@H](NC(=O)[C@H](CSC/C=C(\\C)CC/C=C(\\C)CCC=C(C)C)NC(=O)[C@H](CCCCN)NC(=O)[C@@H](NC(=O)[C@H](CCCCN)NC(=O)[C@H](CO)NC(=O)[C@H](Cc1ccc(C(=O)c2ccccc2)cc1)NCCOCCOCCOC(=O)CCCC[C@@H]1SC[C@@H]2NC(=O)N[C@@H]21)[C@@H](C)O)C(C)C)C(=O)N[C@@H](CCSC)C(=O)O", "note": "(H-[X5]SKTKC(Farnesyl)VIM-OH)", "values": [{"measurement": "Activity", "setting": "Saccharomyces cerevisiae [9]", "value": "Active"}]}, {"smiles": "CC[C@H](C)[C@H](NC(=O)[C@H](CCCCNc1ccc([N+](=O)[O-])cc1[N+](=O)[O-])NC(=O)[C@H](CSC/C=C(\\C)CC/C=C(\\C)COCc1cccc(C(=O)c2ccccc2)c1)NC(=O)[C@H](CCCCN)NC(=O)[C@@H](NC(=O)[C@H](CCCCN)NC(=O)[C@H](CO)NC(=O)[C@H](CCCCN)NC(=O)[C@H](CCCCNC(C)=C1C(=O)CC(C)(C)CC1=O)NC(=O)CCC(=O)NCOCCOCCOCCOC(=O)CCCC[C@@H]1SC[C@@H]2NC(=O)N[C@@H]21)[C@@H](C)O)C(=O)N[C@@H](CCSC)C(=O)O", "note": "({X4-Suc}-[Lys(Dde)]KSKTKC(X2)K(Dnp)IM-OH)", "values": [{"measurement": "Activity", "setting": "Saccharomyces cerevisiae [9]", "value": "Active"}]}, {"smiles": "CC[C@H](C)[C@H](NC(=O)[C@H](CCCCNc1ccc([N+](=O)[O-])cc1[N+](=O)[O-])NC(=O)[C@H](CSC/C=C(\\C)COCc1cccc(C(=O)c2ccccc2)c1)NC(=O)[C@H](CCCCN)NC(=O)[C@@H](NC(=O)[C@H](CCCCN)NC(=O)[C@H](CO)NC(=O)[C@H](CCCCN)NC(=O)[C@H](CCCCNC(C)=C1C(=O)CC(C)(C)CC1=O)NC(=O)CCC(=O)NCOCCOCCOCCOC(=O)CCCC[C@@H]1SC[C@@H]2NC(=O)N[C@@H]21)[C@@H](C)O)C(=O)N[C@@H](CCSC)C(=O)O", "note": "({X4-Suc}-[Lys(Dde)]KSKTKC(X3)K(Dnp)IM-OH)", "values": [{"measurement": "Activity", "setting": "Saccharomyces cerevisiae [9]", "value": "Active"}]}]}
